Activity calls are given as the source filed them. The rule behind the calls is not given here.
Legend:
[1] = target: T1, Retinoic acid receptor RXR-alpha (Homo sapiens) (UniProt P19793); assay: Transactivation of RXRalpha (unknown origin) expressed in COS1 cells at 10 uM after 18 hrs by luciferase reporter gene assay relative to bexarotene; assay type: cell-based; conditions: COS-1
T1 sequence (whole entry): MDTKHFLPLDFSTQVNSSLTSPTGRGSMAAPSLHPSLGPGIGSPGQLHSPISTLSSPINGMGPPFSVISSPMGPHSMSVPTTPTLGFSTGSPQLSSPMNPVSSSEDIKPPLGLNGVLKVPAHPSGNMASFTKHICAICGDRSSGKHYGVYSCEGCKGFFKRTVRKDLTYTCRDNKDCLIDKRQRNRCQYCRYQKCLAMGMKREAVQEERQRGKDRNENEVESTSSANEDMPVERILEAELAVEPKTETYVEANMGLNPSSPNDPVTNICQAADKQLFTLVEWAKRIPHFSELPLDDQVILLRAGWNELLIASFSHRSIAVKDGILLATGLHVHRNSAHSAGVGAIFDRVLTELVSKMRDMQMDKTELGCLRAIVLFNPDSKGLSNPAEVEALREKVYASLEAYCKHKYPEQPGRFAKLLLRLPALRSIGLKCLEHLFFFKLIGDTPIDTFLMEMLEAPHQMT
Procedure, shortened: (§1)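 COS-1 cells in DMEM with 10% FBS at 37 °C, 5% CO2, transfected with RXRα, an RXR-response-element luciferase reporter and a SEAP background vector. Cells were seeded at about 2.0 × 10⁴ per well with compound (DMSO below 1%) for 18 h. Luciferase was normalized to SEAP and expressed relative to 1 μM reference RXR full agonist as 100%. EC50 came from full dose-response curves. Triplicates, at least three experiments.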

[2] = system: Mus musculus; assay: Toxicity in ICR mouse assessed as change in renal function parameters at 30 mg/kg/day, po for 7 days; assay type: organism-based; parameters: route oral; conditions: in vivo, 168 h
Procedure, shortened: (§2)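 Male ICR mice, 6−7 weeks old, four per cage, grouped by body weight. Oral 30 mg/kg or vehicle (1% ethanol/0.5% CMC in water, 10 mL/kg) once daily for 7 days, body weight recorded daily. After overnight fasting, mice were weighed under ether, and liver was removed and weighed. Serum was analysed on a dry-chemistry analyser for TG, TCHO, ALP, CRE, BUN and other markers. n = 7−23, ANOVA.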

[3] = target: T1, Retinoic acid receptor RXR-alpha (Homo sapiens); assay: Transactivation of RXRalpha (unknown origin) expressed in COS1 cells at 0.1 uM after 18 hrs by luciferase reporter gene assay relative to bexarotene; assay type: cell-based; conditions: COS-1; procedure, shortened: as §1
[4] = system: Mus musculus; assay: Toxicity against KKAy mouse assessed as plasma AST level at 10 mg/kg/day, po for 14 days (reference value: 49.6 +/- 2.3 IU); assay type: organism-based; parameters: route oral; conditions: in vivo, 336 h
[5] = system: Mus musculus; assay: Antidiabetic activity in KKAy mouse assessed as reduction in water intake on day 3 to 12 at 10 mg/kg/day, po for 14 days relative to control; assay type: functional, organism-based
Procedure, shortened: (§3)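 Male KK-A^y mice, housed singly after 6 weeks' acclimation and grouped by blood glucose. Oral 10 mg/kg/day or vehicle (1% ethanol/0.5% CMC in water, 10 mL/kg) for 14 days. Body weight, food and water intake were followed. Fed blood glucose was taken from the tail vein by the glucose oxidase method. n = 4−5, ANOVA.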

[6] = system: Mus musculus; assay: Toxicity against KKAy mouse assessed as plasma ALP level at 10 mg/kg/day, po for 14 days (reference value: 358.2 +/- 43.1 IU); assay type: organism-based; parameters: route oral; conditions: in vivo, 336 h
[7] = system: Rattus norvegicus; assay: Toxicity in Sprague-Dawley rat assessed as change in body weight at 30 mg/kg, po for 28 days; assay type: organism-based; parameters: dose 30 mg/kg, route oral; conditions: in vivo, 672 h
Procedure, shortened: (§4)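 Male and female SD rats, four weeks old on arrival, two per cage. Oral 30 mg/kg/day or vehicle (1% ethanol/0.5% CMC in water, 5 mL/kg) for 28 days, body weight recorded daily. After overnight fasting and isoflurane anaesthesia, liver, brain, kidney, spleen and testis were weighed, and serum was collected (2000g, 10 min, 4 °C) for blood chemistry.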

[8] = system: Mus musculus; assay: Toxicity in ICR mouse assessed as weight gain at 30 mg/kg/day, po for 7 days relative to control; assay type: organism-based; parameters: route oral; conditions: in vivo, 168 h; procedure, shortened: as §2
[9] = system: Mus musculus; assay: Toxicity against KKAy mouse assessed as plasma triglyceride level at 10 mg/kg/day, po for 14 days (reference value: 122.4 +/- 11.0 mg/dL); assay type: organism-based; parameters: route oral; conditions: in vivo, 336 h
[10] = system: Mus musculus; assay: Antidiabetic activity in KKAy mouse at 10 mg/kg/day, po for 14 days measured on day 15 by oral glucose tolerance test relative to control; assay type: functional, organism-based
Procedure, shortened: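 On day 15, KK-A^y mice dosed orally at 10 mg/kg/day for 14 days were fasted 17 h and given oral glucose at 1 g/kg. Blood glucose was read by glucose oxidase at 0, 15, 30, 45, 60, 90 and 120 min. n = 4−5.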

[11] = target: T2, Retinoic acid receptor gamma (Homo sapiens) (UniProt P13631); assay: Transactivation of RARgamma (unknown origin) by luciferase reporter gene assay relative to All-trans retinoic acid
T2 sequence (whole entry): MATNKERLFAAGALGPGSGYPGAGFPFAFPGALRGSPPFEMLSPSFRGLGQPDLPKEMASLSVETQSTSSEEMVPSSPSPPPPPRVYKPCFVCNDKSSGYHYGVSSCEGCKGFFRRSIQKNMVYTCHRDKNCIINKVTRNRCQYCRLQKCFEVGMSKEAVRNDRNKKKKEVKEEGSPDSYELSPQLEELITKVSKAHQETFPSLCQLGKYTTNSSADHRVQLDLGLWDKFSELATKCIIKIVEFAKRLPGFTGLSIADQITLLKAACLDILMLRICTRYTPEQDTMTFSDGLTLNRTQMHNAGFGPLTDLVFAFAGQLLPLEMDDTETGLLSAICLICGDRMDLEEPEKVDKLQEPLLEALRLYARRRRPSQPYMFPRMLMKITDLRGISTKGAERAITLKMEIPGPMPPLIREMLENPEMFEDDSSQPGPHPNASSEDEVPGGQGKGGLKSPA

[12] = target: T1, Retinoic acid receptor RXR-alpha (Homo sapiens); assay: Transactivation of RXRalpha (unknown origin) expressed in COS1 cells at 1 uM after 18 hrs by luciferase reporter gene assay relative to bexarotene; assay type: cell-based; conditions: COS-1; procedure, shortened: as §1
[13] = system: Mus musculus; assay: Hepatotoxicity in ICR mouse assessed as increase in ALP level at 30 mg/kg, po for 7 days; assay type: toxicity, organism-based; parameters: dose 30 mg/kg, route oral; conditions: in vivo, 168 h; procedure, shortened: as §2
[14] = system: Rattus norvegicus; assay: Toxicity in Sprague-Dawley rat assessed as change in weight of organs at 30 mg/kg, po for 28 days; assay type: organism-based; parameters: dose 30 mg/kg, route oral; conditions: in vivo, 672 h; procedure, shortened: as §4
[15] = system: Mus musculus; assay: Toxicity against KKAy mouse assessed as creatinine level at 10 mg/kg/day, po for 14 days (reference value: 0.2 mg/dl); assay type: organism-based; parameters: route oral; conditions: in vivo, 336 h
[16] = system: Mus musculus; assay: Toxicity against KKAy mouse assessed as blood urea nitrogen level at 10 mg/kg/day, po for 14 days (reference value: 21.9 +/- 1.1 mg/dL); assay type: organism-based; parameters: route oral; conditions: in vivo, 336 h
[17] = system: Mus musculus; assay: Antidiabetic activity in KKAy mouse assessed as reduction in blood glucose level on day 4 to 12 at 10 mg/kg/day, po for 14 days; assay type: functional, organism-based; procedure, shortened: as §3

Cc1cc2c(cc1-n1c(C(F)(F)F)nc3cc(C(=O)O)ccc31)C(C)(C)CCC2(C)C
Efficacy [1]: 71%
Activity [2]: Non-toxic
Efficacy [3]: 21%
Activity [4]: 42.3 IU
Activity [5]: Active
Activity [6]: 554 IU
Activity [7]: Non-toxic
Activity [8]: Non-toxic
Activity [9]: 185 mg/dL
Activity [10]: inactive
Activity [11]: Active
Efficacy [12]: 65%
Activity [13]: Toxic
Activity [14]: Non-toxic
Activity [15]: 0.2 mg/dL
Activity [16]: 22.5 mg/dL
Activity [17]: Active

— ChEMBL document CHEMBL2331224 (J Med Chem, 2013)
